The test system of this series is MS2 coat protein. The experiment in a line: apparent Kd, MS2 coat protein; higher = weaker binding; RNA-MaP array; FMN 200 µM where present. The gist of the method:
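The apparent Kd comes from binding curves fitted cluster by cluster, filtered, and summarised as a median. Those curves followed SNAP-549-labelled MS2 coat protein from 0.7 or 1.5 nM, doubling to 3 µM, on Illumina sequencing-chip clusters where stalled E. coli RNA polymerase had transcribed the designs, without and then with constant ligand. The buffer was 100 mM Tris-HCl pH 7.5, 80 mM KCl, 4 mM MgCl2, BSA, DTT, yeast tRNA and Tween-20, and green signal was normalised to red-channel RNA signal and control-cluster median Fmax.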

Setting [1] is: designed as: OFF switch for flavin mononucleotide, no ligand.
Where [2] appears, read: ligand present: flavin mononucleotide, designed as: OFF switch for flavin mononucleotide.
[3] abbreviates: designed as: ON switch for flavin mononucleotide, no ligand.
Setting [4] is: ligand present: flavin mononucleotide, designed as: ON switch for flavin mononucleotide.

What is called apparent Kd is the concentration giving half-maximal binding under the conditions of the assay.

“GUGUACAGAGGAUAUAUAUGAGCUAGGAAACUAGCAACCUCACAUGAGGAUCACCCAUGUAGAAGGCUGUACAC”: the “apparent Kd” value runs as follows: under setting [1], 103 nM; under setting [2], 346 nM. In the same order, the values of “UCAAUUCUGACAUCCUUAUUACAUGAGGAUCACCCAUGUUGUGAGGAUAUCCCAACCCACGGUCAGGAGAAGGCACAUAGAGGG” are 5.5 nM and 5.9 nM. Consider “AAUGAGACCGCAGGAUAUCCACAUGAGGAUCACCCAUGUUCUCAGGUCGUAAGCACGACCUGCGAGGAGAAGGGCGACCUCAUA”, for which the “apparent Kd” value runs as follows: under setting [3], 395 nM; under setting [4], 33.8 nM. As for “AUAAUUUAAGUGAGGAUAUACCUAUGGAAACAUAGGUAGAAGGCACAUGAGGAUCACCCAUGUUUUUACACAAA”, the “apparent Kd” value is 17.8 nM under setting [1] and 37.9 nM under setting [2]. As to “CGCUAAUAAUUAAUAUUAAUUGUACAGGAUAUGUAACAUGAGGAUCACCCAUGUAUUGGGUUUAAACAGAAGGGUAUAUUAGCG”, the “apparent Kd” value is, setting by setting: under setting [1], 387 nM; under setting [2], 92.4 nM. On to “AUUAUAUAGAAAGGAUAUAGAUUAUUAUUUUAACAUGAGGAUCACCCAUGUAGCCUUAUGUAUAACUAGAAGGUUCAUUUAUUA”, for which the “apparent Kd” value runs as follows: under setting [1], 72.8 nM; under setting [2], 94.4 nM. As to “CUAUUUAAGCAGAAGGCGUGGGAGAGAUUCACACGAGGAUAUGCGAUAACGGCGUAUGACAUGAGGAUCACCCAUGUACGUGCG”, the “apparent Kd” value under setting [3] stood at 5.83 nM and the “apparent Kd” value under setting [4] was 4.91 nM. As for “UUUGUGUCAGGAUAUCGGGCCAGCAAUACGGUAUGUGGGCACGAGAAGGGACAUGAGGAUCACCCAUGUGCCUU”, the “apparent Kd” value by setting is: under setting [1], 14.8 nM; under setting [2], 16.4 nM. Turning to “CGCAACAUGAGGAUCACCCAUGUUCGCGGGCAAUUUUAGUGCAGAAGGGACAACGAAACGUAGGGUCAGGAUAUGCAUGUGCGC”, the “apparent Kd” value is, setting by setting: under setting [3], 5.26 nM; under setting [4], 5.17 nM. On to “AUAUCUUGUCGAGGAUAUGUUGUAUUGAUCUGAAAACAUGAGGAUCACCCAUGUAUACGGUGGGAACAGAAGGUGGAUGUAGAA”, for which the “apparent Kd” value under setting [1] is 318 nM and the “apparent Kd” value under setting [2] is 356 nM. On to “ACAUGAGGAUCACCCAUGUUGAUAGUAGAAGGGACAGAGAAGUAGUAACAUGAGGAUCACCCAUGUCAGGAUAUGCGAAUUGGA”, for which the “apparent Kd” value came to 35.2 nM under setting [3] and 30.1 nM under setting [4]. With “UGGUGAUUUGUAGGAUAUGGAAAUAUAUUAUAACCAGAAGGACAUGAGGAUCACCCAUGUGAUAGAGUUUUUUUUUUUUCUCCU”, the “apparent Kd” value under setting [1] was determined as 31.5 nM and the “apparent Kd” value under setting [2] was 14.1 nM.

Turning to “UACAGCGUAGAUAAUUAUGUUACAUGAGGAUCACCCAUGUCAUAGGAUAUGCAGUGGAAUACACUGCAGAAGGAUGCAUCGCUG”, the “apparent Kd” value under setting [1] worked out at 14.7 nM and the “apparent Kd” value under setting [2] stood at 18.5 nM. Regarding “ACGAGGCUAGGAUAUACACAUCUGAUGACUCAUCCUAAAACACAUGAGGAUCACCCAUGUAGAAGGAGCAAAUA”, the “apparent Kd” value under setting [1] was 20.3 nM and the “apparent Kd” value under setting [2] was 15.1 nM.

With “AAGUCAGCAGGAUAUGCGAUGUUGGGCUAGAUAGCGUGACCACAUGAGGAUCACCCAUGUAGAAGGGCUGGCUA”, the “apparent Kd” value runs as follows: under setting [1], 37.4 nM; under setting [2], 43.7 nM. Consider “UUUUAACAUGAGGAUCACCCAUGUGAGGAUAUCGAAAUUUAUAUUAAUAUUUAUUAAUCGAGAAGGCACAUUUU”, for which the “apparent Kd” value was found to be 93.7 nM under setting [1] and 122 nM under setting [2]. Turning to “CAGAAGUCAGGAUAUGCUGCUCGUCACUUGCGUGAUGAGUAGCAGAAGGGACAUGAGGAUCACCCAUGUAAAGU”, the “apparent Kd” value runs as follows: under setting [1], 55.6 nM; under setting [2], 121 nM. On to “UGCUACGGAGGAUAUACAUGAGGAUCACCCAUGUGAGAGAUUUGGCCGAGAGGCCAGUGUAGAAGGCCGUAGCU”, for which the “apparent Kd” value under setting [1] amounted to 68.9 nM and the “apparent Kd” value under setting [2] is 416 nM. “GGAUCCAUGUAGAAGGCUGUCUUAAAAUAGGACAGAGGAUAUACAUGAGGAUCACCCAUGUACUCCUUUAAAAGGAUCCAAAUA”: the “apparent Kd” value by setting is: under setting [1], 5.5 nM; under setting [2], 8.65 nM. As to “CGCUAAGAGAACUAUUAGAGAAGACAUGAGGAUCACCCAUGUAGAAGGACAACGGAAUAAACGUUGUAGGAUAUACACUUAGCG”, the “apparent Kd” value came to 22.6 nM under setting [1] and 17 nM under setting [2]. In the case of “CAGAUUUGCUAGAAGGGUGACAUGAGGAUCACCCAUGUGCGGGCAGACCUAUCUUCAUGCCCGCCACAGGAUAUAGCAAUUUGC”, the “apparent Kd” value is 36.6 nM under setting [3] and 17.9 nM under setting [4].

“AUUAAGCAGCAGGAUAUAAGUAUCUAAAGGUGGUUAGAAGGGCUGACAUGAGGAUCACCCAUGUGCUCUUCGUG”: the “apparent Kd” value reads like this: under setting [1], 15.7 nM; under setting [2], 21.1 nM. With “GCGACGAAAGUCGAACGAUGUAGCAGAAGGACAUGAGGAUCACCCAUGUCAGCUGUAACAGCCAUGUAGGAUAUGCUACAUCGU”, the “apparent Kd” value is, setting by setting: under setting [1], 4.18 nM; under setting [2], 5.27 nM. On to “ACAUAAAUUCGAGGAUAUCGGUGAUAUAAUUUACGAGAAGGCGAUAAUUGUUAUAAACUUAUAGACAUGAGGAUCACCCAUGUA”, for which the “apparent Kd” value is, setting by setting: under setting [3], 32.1 nM; under setting [4], 31.9 nM. For “GGAUCGUAAGGAUAUACAUGAGGAUCACCCAUGUGGAUCUAACGGGUCGCCAAGUCGUGUAGAAGGUGCCGUCU”, the “apparent Kd” value is, setting by setting: under setting [1], 22.7 nM; under setting [2], 20.6 nM. As to “AAUUGAAACGUAGGAUAUCGCUAUUAAUUAAUUCGAGAAGGACGUACAUGAGGAUCACCCAUGUUUAAUGGUGUAGUUUAGUUG”, the “apparent Kd” value is, setting by setting: under setting [1], 179 nM; under setting [2], 252 nM. For “GUAUAGAUUACAUGAGGAUCACCCAUGUCAGAACGGGUAAUCAGAAGGUAUUAUUAGAGAAAGGGUAAGGAUAUGAUUUUAUAU”, the “apparent Kd” value was found to be 598 nM under setting [3] and 389 nM under setting [4]. “CCUUUGUCAGGAUAUCAGAACACGCCCGUAGGGAGUGCAAAUGAGAAGGGACAUGAGGAUCACCCAUGUACAGA”: the “apparent Kd” value was found to be 33.2 nM under setting [1] and 114 nM under setting [2]. In the case of “AAAAAGUCAGGAUAUGGCAAAGGUCACGAAAGUGACAAAGGCUAGAAGGGACAUGAGGAUCACCCAUGUAAAAA”, the “apparent Kd” value is, setting by setting: under setting [1], 29 nM; under setting [2], 32.4 nM. Take “GCUGUCGCGUGAGGAUAUGGUCGGCUUUGCUGACCAGAAGGCAUGUCAAUAGACAUGAGGAUCACCCAUGUGGUUAGGGCGGCU”: the “apparent Kd” value by setting is: under setting [3], 1020 nM; under setting [4], 134 nM. “ACAAGAUCAGGAUAUACAUGAGGAUCACCCAUGUAUAUAAAAAAAGGGCCUUCUACAUGUAGAAGGGAUCUUGU”: the “apparent Kd” value is, setting by setting: under setting [1], 13.8 nM; under setting [2], 13.7 nM. “AUAAUGUGAGGAUAUCAGUAGUAUUGCUUCGGCAAUACUACUGAGAAGGCACAUGAGGAUCACCCAUGUGAUCA”: the “apparent Kd” value reads like this: under setting [1], 1380 nM; under setting [2], 32.8 nM.

Take “UCCACUGCUGAGAAGGGAUACGUGUGGUUCGAAUCAGGAUAUCGAUACAGUGCAGCAUGAGGACAUGAGGAUCACCCAUGUAUU”: the “apparent Kd” value under setting [3] is 19.1 nM and the “apparent Kd” value under setting [4] worked out at 14.2 nM. As for “UUGUUAGGGAGAGGAUAUUGACAUGAGGAUCACCCAUGUACUUGGGAGUGUUUACUGAAUUCUCACGAGAAGGCUUACAAAUUU”, the “apparent Kd” value under setting [1] was determined as 175 nM and the “apparent Kd” value under setting [2] is 147 nM. As for “CUCCGUGGCGAGAAGGGCGGGAUUUUAGGUUCUGUAGGAUAUCGAAACAUGAGGAUCACCCAUGUAUUGAUCGGGUGCAGUGUG”, the “apparent Kd” value under setting [1] was 22 nM and the “apparent Kd” value under setting [2] worked out at 23.2 nM. Consider “AGCUGGUGACAGCAAGAAAGUUCACAUGAGGAUCACCCAUGUAGAAGGCUGUACGGUUACCGUACAGAGGAUAUACAUAGAAAG”, for which the “apparent Kd” value runs as follows: under setting [1], 19.9 nM; under setting [2], 31.5 nM.

“AAAACAUGAGGAUCACCCAUGUAAAGUUCAAACAAUAUGAGUGAGGAUAUACUGAGUUAGUUAUGGUAGAAGGCACUGGGUACA”: the “apparent Kd” value reads like this: under setting [3], 35 nM; under setting [4], 28.7 nM. “ACACGGUAUGUAGGAUAUGCAUAGCAUUGCUAUGCAGAAGGACAUGAGGAUCACCCAUGUAUGUAUUCCAUACUAAUCCCGUGG”: the “apparent Kd” value by setting is: under setting [1], 5.77 nM; under setting [2], 5.74 nM. As to “AUCAGCUCGUCAGGAUAUACGUCACUGCGUCAGCAGUGUGGCAAGAUCACAUGAGGAUCACCCAUGUAGAAGGGACGAGCUGAU”, the “apparent Kd” value was 21.2 nM under setting [1] and 399 nM under setting [2]. In the same order, the values of “ACGUUUUAUGCAGGAUAUUGACAUAUAUUUAAACAAGAAGGGCAUUACAUGAGGAUCACCCAUGUUAUAAUGGUAUUUAAGUUC” are 14.7 nM and 15.6 nM.

On to “UGGUACUAGGGAGGAUAUGGGAAGAUACAUGAGGAUCACCCAUGUUUAAGAAUGCCGAGAGGCAACUAGAAGGCCCUAGCACCU”, for which the “apparent Kd” value is, setting by setting: under setting [3], 426 nM; under setting [4], 19 nM. On to “UUCCAGCUUGUCAGGAUAUACUUAGGGUAAUCAGAGUAGAAGGGACAUGAGGAUCACCCAUGUGACGCUUGAGC”, for which the “apparent Kd” value under setting [1] stood at 65.2 nM and the “apparent Kd” value under setting [2] was determined as 118 nM. On the same counts, the results for “UGUGCACUAGGAUAUGCGUAAGCUGAUACGUCAGCAGGUCUACAUGAGGAUCACCCAUGUAGAAGGAGUGUACU” are 17.1 nM and 16.9 nM.

For “CCUCGACAUGAGGAUCACCCAUGUUAGGAUAUGGGAGCGGGAAUUUGAGUAUUCGUACCCAGAAGGAACAGUUA”, the “apparent Kd” value under setting [1] was found to be 42.6 nM and the “apparent Kd” value under setting [2] was determined as 96 nM. For “GACAAGUGAGGAUAUCUGAUGUCUAACUUCGGUUAGACAUCAGAGAAGGCACAUGAGGAUCACCCAUGUCUGUC”, the “apparent Kd” value reads like this: under setting [1], 30.7 nM; under setting [2], 20.8 nM.

Regarding “AGGUAAGACUUAAUUGUGCUGGUGAGAAGGCAAAUGGUUGUGAUUAACAUGAGGAUCACCCAUGUUGAGGAUAUCAUCGGUAUC”, the “apparent Kd” value under setting [2] is 62.9 nM. Consider “AGUUAUUCAGGAUAUGGUGUGUUAUACAUGAGGAUCACCCAUGUAGAUCCUGGUUAGGCCUCAGAAGGGAAUGUUC”, for which the “apparent Kd” value reads like this: under setting [1], 182 nM; under setting [2], 183 nM. As for “CGAUAUUAUGCAGGAUAUCUCCCUUGAAUGCGGAGAGAAGGGCAUAGGGAGACAUACGCCUUAUUACAUGAGGAUCACCCAUGU”, the “apparent Kd” value was found to be 9.4 nM under setting [1] and 8.29 nM under setting [2].

(Values after the EternaBench riboswitch data.)
